Test results reported in ChEMBL document CHEMBL3580648, “Dimeric Abietane Diterpenoids and Sesquiterpenoid Lactones from Teucrium viscidum” (J Nat Prod, 2015).
Counter-ions that a name gives are not always drawn.

Experiments:
[1] = Cytotoxic activity against human BGC823 cells by MTT method; type: functional, cell-based; details: BGC-823
Outline: (§1)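 MTT assay on the cancer cell line. IC50 taken as the concentration that cuts absorbance to 50% of control. Values are means of three independent experiments.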

HeLa = experiment: Cytotoxic activity against human HeLa cells by MTT method; type: functional, cell-based; outline: as §1
[2] = Cytotoxic activity against human H460 cells by MTT method; type: functional, cell-based; details: NCI-H460; outline: as §1
HCT-116 = experiment: Cytotoxic activity against human HCT116 cells by MTT method; type: functional, cell-based; outline: as §1
[3] = Inhibition of Saccharomyces cerevisiae alpha-glucosidase pre-incubated for 10 mins at 25 degC before addition of p-nitrophenyl-alpha-D-glucopyranoside substrate by UV absorption based assay
Outline: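 Yeast α-glucosidase at 1.0 U/mL in 0.1 M K3PO4 buffer, pH 6.9, mixed with test compound in DMSO. Preincubated 10 min at 25 °C, then started with PNPG (5.0 mM solution in the same buffer). A405 was read at once and again after 5 min at 25 °C. ΔA was compared with a DMSO control to give % inhibition and IC50, as means of three independent experiments.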

HepG2 = experiment: Cytotoxic activity against human HepG2 cells by MTT method; type: functional, cell-based; outline: as §1

For CC(C)C1=C[C@]23Oc4c(C(C)C)cc5c(c4O[C@@]2(C(=O)C1=O)C12COC3C[C@H]1C(C)(C)C[C@H](O)C2)C12COC5C[C@H]1C(C)(C)C[C@H](O)C2 (stereo not given in full), the IC50 [1] was 4.8 µM, the IC50 (HeLa) was 5.2 µM and the IC50 [2] was 8.5 µM. It also gave an IC50 (HCT-116) of 6.3 µM, an IC50 [3] greater than 1000 µM and an IC50 (HepG2) of 5.2 µM.

CC(C)C1=CC2=C(C(=O)C1=O)[C@]13CO[C@H]2C[C@H]1C(C)(C)C[C@H](O)C3 gave an IC50 [1] greater than 10 µM, an IC50 (HeLa) greater than 10 µM and an IC50 [2] greater than 10 µM. It also gave an IC50 (HCT-116) of 7.3 µM, an IC50 [3] greater than 1000 µM and an IC50 (HepG2) greater than 10 µM.

CC(=O)O[C@@H]1C(=O)C=C(C)[C@@H]2CC3=C(C)C(=O)O[C@@]3(O)C[C@@]12C gave an IC50 [1] greater than 10 µM, an IC50 (HeLa) greater than 10 µM and an IC50 [2] greater than 10 µM. For the same compound, the IC50 (HCT-116) was greater than 10 µM, the IC50 [3] was greater than 1000 µM and the IC50 (HepG2) was greater than 10 µM.

In the case of CC(=O)O[C@@H]1C[C@H](O)[C@H](C)[C@H]2CC3=C(C)C(=O)O[C@]3(O)C[C@@]21C, the IC50 [1] is reported as greater than 10 µM, the IC50 (HeLa) is reported as greater than 10 µM and the IC50 [2] is reported as greater than 10 µM. For the same compound, the IC50 (HCT-116) was greater than 10 µM, the IC50 [3] was greater than 1000 µM and the IC50 (HepG2) was greater than 10 µM.

C[C@H]1O[C@H](O[C@H]2[C@H](O)[C@@H](O)[C@@H](O[C@H]3[C@H](O)[C@@H](O)C(O)O[C@@H]3CO)O[C@@H]2CO)[C@H](O)[C@@H](O)[C@@H]1N[C@H]1C=C(CO)[C@@H](O)[C@H](O)[C@H]1O (stereo not given in full) [ACARBOSE] gave an IC50 [3] of 169 µM.

Compound CC(=O)O[C@H]1C[C@@H](O)[C@@]2(C)C[C@@]3(O)OC(=O)C(C)=C3C[C@@H]2[C@H]1C has an IC50 [1] greater than 10 µM, an IC50 (HeLa) greater than 10 µM and an IC50 [2] greater than 10 µM. It also gave an IC50 (HCT-116) greater than 10 µM, an IC50 [3] greater than 1000 µM and an IC50 (HepG2) greater than 10 µM.

With CC(=O)O[C@@H]1C(=O)C=C(C)[C@]2(O)CC3=C(C)C(=O)O[C@@]3(O)C[C@@]12C the IC50 [1] was greater than 10 µM, the IC50 (HeLa) was greater than 10 µM and the IC50 [2] was greater than 10 µM. The IC50 (HCT-116) was greater than 10 µM, the IC50 [3] was 300 µM and the IC50 (HepG2) was greater than 10 µM.

Compound COc1cccc2c1C(=O)c1c(O)c3c(c(O)c1C2=O)C[C@@](O)(C(=O)CO)C[C@@H]3O[C@H]1C[C@H](N)[C@H](O)[C@H](C)O1 [DOXORUBICIN HYDROCHLORIDE] has an IC50 [1] of 0.76 µM, an IC50 (HeLa) of 0.72 µM and an IC50 [2] of 0.24 µM. The IC50 (HepG2) was 0.24 µM.

With CC1=CC(=O)[C@@H](O)[C@]2(C)C[C@]3(O)OC(=O)C(C)=C3C[C@@H]12 the IC50 [1] was greater than 10 µM, the IC50 (HeLa) was greater than 10 µM and the IC50 [2] was greater than 10 µM. For the same compound, the IC50 (HCT-116) was greater than 10 µM, the IC50 [3] was 568 µM and the IC50 (HepG2) was greater than 10 µM.

CC(C)C1=C[C@@]23Oc4c(C(C)C)cc5c(c4O[C@]2(C(=O)C1=O)C12COC3C[C@H]1C(C)(C)C[C@H](O)C2)C12COC5C[C@H]1C(C)(C)C[C@H](O)C2 (stereo not given in full) gave an IC50 [1] greater than 10 µM, an IC50 (HeLa) greater than 10 µM and an IC50 [2] greater than 10 µM. The IC50 (HCT-116) was greater than 10 µM, the IC50 [3] was greater than 1000 µM and the IC50 (HepG2) was greater than 10 µM.

CC(C)c1cc2c(c(O)c1O)[C@]13CO[C@H]2C[C@H]1C(C)(C)C[C@H](O)C3 gave an IC50 [1] greater than 10 µM, an IC50 (HeLa) greater than 10 µM and an IC50 [2] greater than 10 µM. It also gave an IC50 (HCT-116) greater than 10 µM, an IC50 [3] greater than 1000 µM and an IC50 (HepG2) greater than 10 µM.

Work on CC1=C2C[C@@H]3[C@@H](C)[C@@H](O)C[C@@H](O)[C@@]3(C)C[C@@]2(O)OC1=O yielded an IC50 [1] greater than 10 µM, an IC50 (HeLa) greater than 10 µM and an IC50 [2] greater than 10 µM. The IC50 (HCT-116) was greater than 10 µM, the IC50 [3] was greater than 1000 µM and the IC50 (HepG2) was greater than 10 µM.
